Laboratory results as given in ChEMBL document CHEMBL1138136, “Aplysamine-1 and related analogs as histamine H3 receptor antagonists” (Bioorg Med Chem Lett, 2006).

How the values were obtained:
Histamine H3 receptor [1] = target: T1, Histamine H3 receptor (Homo sapiens, UniProt Q9Y5N1); assay: Displacement of N-[3H]methylhistamine from human histamine H3 receptor expressed in SK-N-MC cells; type: cell-based
Histamine H3 receptor [2] = target: Histamine H3 receptor (Rattus norvegicus, UniProt Q9QYN8); assay: Displacement of N-[3H]methylhistamine from rat histamine H3 receptor in rat cortical hemispheres
Histamine H3 receptor [3] = target: T1, Histamine H3 receptor; assay: Activity against human histamine H3 receptor by histamine induced inhibition of forskolin stimulated cAMP accumulation in SK-N-MC cells; type: functional, cell-based; conditions: read-out: pA2 (converted)
Summary of the method: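 SK-N-MC cells overexpressing human H3 receptor; antagonist-induced rightward shifts of histamine dose–response curves for inhibition of forskolin-stimulated cAMP accumulation measured. pA2 obtained by Schild regression analysis.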

T1 sequence (Q9Y5N1 whole entry): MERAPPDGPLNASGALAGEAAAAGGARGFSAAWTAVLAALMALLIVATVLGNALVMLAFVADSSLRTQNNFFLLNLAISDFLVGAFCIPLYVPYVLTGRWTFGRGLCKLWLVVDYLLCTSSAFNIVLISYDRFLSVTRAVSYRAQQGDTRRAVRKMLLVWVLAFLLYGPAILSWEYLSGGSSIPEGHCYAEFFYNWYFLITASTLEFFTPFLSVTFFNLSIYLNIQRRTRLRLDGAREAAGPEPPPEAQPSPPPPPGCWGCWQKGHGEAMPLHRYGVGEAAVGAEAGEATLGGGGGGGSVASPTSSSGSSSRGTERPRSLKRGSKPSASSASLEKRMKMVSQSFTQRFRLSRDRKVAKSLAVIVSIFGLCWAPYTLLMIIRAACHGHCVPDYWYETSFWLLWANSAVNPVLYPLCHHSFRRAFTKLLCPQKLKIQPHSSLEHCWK
Chain of Histamine H3 receptor (Rattus norvegicus, UniProt Q9QYN8) (Q9QYN8 whole entry): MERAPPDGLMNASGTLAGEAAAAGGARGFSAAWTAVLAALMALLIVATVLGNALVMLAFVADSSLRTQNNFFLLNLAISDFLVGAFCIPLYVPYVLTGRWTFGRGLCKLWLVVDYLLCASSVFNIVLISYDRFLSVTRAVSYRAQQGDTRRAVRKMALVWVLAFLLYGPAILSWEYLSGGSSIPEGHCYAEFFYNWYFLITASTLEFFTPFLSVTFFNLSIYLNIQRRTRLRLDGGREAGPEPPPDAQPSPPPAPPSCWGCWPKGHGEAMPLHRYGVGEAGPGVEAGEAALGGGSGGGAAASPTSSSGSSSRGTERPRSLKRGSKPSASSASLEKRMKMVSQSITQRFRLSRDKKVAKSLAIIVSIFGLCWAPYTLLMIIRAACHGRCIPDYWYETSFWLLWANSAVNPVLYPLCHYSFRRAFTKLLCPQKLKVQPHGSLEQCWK

SMILES | Ki (Histamine H3 receptor [1]) [µM] | Ki (Histamine H3 receptor [2]) [µM] | Kb (Histamine H3 receptor [3]) [µM]
CN(C)CCCOc1ccc(CN2CCCCC2)cc1 | 0.003 | 0.045 | 0.00933
c1cc(OCCCN2CCCCC2)ccc1CN1CCCCC1 [JNJ-5207852] |  | 0.001 | 
CN(C)CCCOc1c(Br)cc(CCN(C)C)cc1Br [APLYSAMINE] |  | 0.249 | 
CN(C)CCCOc1c(Br)cc(CN(C)C)cc1Br | 0.036 | 0.319 | 
Brc1cc(CN2CCCCC2)cc(Br)c1OCCCN1CCCCC1 | 0.008 | 0.057 | 0.00724
CN(C)CCc1ccc(OCCCN2CCCCC2)cc1 | 0.0005 | 0.005 | 0.000501
CN(C)CCCOc1ccc(CCN(C)C)cc1 | 0.006 | 0.089 | 0.017
CN(C)CCOc1ccc(CCN(C)C)cc1 | 0.04 | 0.345 | 
CN(C)CCc1ccc(OCCN2CCCCC2)cc1 | 0.014 | 0.05 | 
CCCCN(CCCC)CCCOc1ccc(-c2cn3c(C)cccc3n2)cc1 | 4 |  | 
CN(C)CCCOc1ccc(CN(C)C)cc1 | 0.018 | 0.255 | 
